Published values from different studies.
Target: Glycogen synthase kinase-3 beta (GSK3B, Homo sapiens, UniProt P49841)

COc1ncccc1-c1cnn2ccc(N3CCN(C(=O)OC(C)C)CC3)nc12 — remaining binding (binding, competition with immobilised ligand; 1 µM): 62%
Cn1cc(-c2cccc(N3CCc4c(sc5c4CC(C)(C)C5)C3=O)c2CO)cc(Nc2ccncn2)c1=O — inhibition (enzyme activity, inhibitor; 1 µM): -5%
Cc1nn(C)cc1-c1nc2c(N3CCN(Cc4ccc(Cl)cc4)CC3)c(Cl)cnc2[nH]1 — remaining binding (binding, competition with immobilised ligand; 1 µM): 68%
O=c1[nH]c2ccccc2n1C1CCN(Cc2ccc(-c3[nH]c4cc5ncnc5cc4nc3-c3ccccc3)cc2)CC1 — remaining activity (enzyme activity; 0.5 µM): 113%
Cn1cc(-c2cc(F)cc(N3CCn4c(cc5c4CCCC5)C3=O)c2CO)cc(Nc2ccc(N3CCN(C4COC4)CC3)cn2)c1=O — inhibition (enzyme activity, inhibitor; 0.1 µM): 5%
COc1c2c(cc3c1OCO3)CC[N+](C)=C2 — inhibition (enzyme activity, inhibitor, ADP detection; 100 µM): 24.8%
C#Cc1n[nH]c2c(-c3cn([C@@H](C)c4ccccn4)c(=O)[nH]c3=O)cc(F)cc12 — inhibition (enzyme activity, inhibitor; 0.1 µM): -0.1%
Nc1ncc(-c2nc(N3CCOCC3)nc(N3CCOCC3)n2)c(C(F)F)n1 — remaining binding (binding, competition with immobilised ligand; 10 µM): 74%
COc1cc2c(cc1-c1cc3cc4ccoc4cc3oc1=O)OCO2 — inhibition (enzyme activity, inhibitor, ADP detection; 100 µM): 26.4%
Cn1cncc1[C@](O)(COc1ccc(C#N)cc1-c1ccc(OC(F)(F)F)cc1)c1ccc(C#N)cc1 — remaining binding (cell-free assay, competition with immobilised ligand; 1 µM): 93%
O=[N+]([O-])c1ccc([As](=O)(O)O)cc1 — inhibition (enzyme activity, inhibitor, ADP detection; 100 µM): 5.2%
CC(C)(C)c1cc(C=C(C#N)C#N)cc(Br)c1O — remaining activity (enzyme activity, inhibitor; 0.5 µM): 107%
C#Cc1n[nH]c2c(-c3cn([C@@H](C)c4ccccc4)c(=O)[nH]c3=O)cc(F)cc12 — inhibition (enzyme activity, inhibitor; 0.1 µM): -3.5%
